From ChEMBL document CHEMBL1136627, “Discovery of novel neuronal voltage-dependent calcium channel blockers based on emopamil left hand as a bioactive template” (Bioorg Med Chem Lett, 2003)

System: not listed separately
Assay: Neuronal voltage-dependent calcium channel (VDCC) inhibitory activity determined in rat cortical synaptosomes
Format: subcellular, Brain
In short: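 Rat cortical synaptosomes depolarized with KCl; rise in intracellular Ca2+ measured fluorimetrically with Fura2; IC50 (µM) for inhibition of the KCl-elicited [Ca2+]i elevation; racemic test compounds.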

| IC50 [µM] | SMILES |
| --- | --- |
| 7.5 | CC(C)C(C#N)(CCCN1CCN(CCOc2ccc([N+](=O)[O-])cc2)CC1)c1ccccc1 (stereo unspecified) |
| 12 | CC(C)C(C#N)(CCCN1CCN(Cc2ccccc2)CC1)c1ccccc1 (stereo unspecified) |
| 7.7 | CC(C)C(C#N)(CCCN1CCN(CCOc2cccc(C#N)c2)CC1)c1ccccc1 (stereo unspecified) |
| > 16 | CC(C)C(C#N)(CCCN1CCN(CCO)CC1)c1ccccc1 (stereo unspecified) |
| > 16 | CC(C)C(C#N)(CCCN1CCN(C)CC1)c1ccccc1 (stereo unspecified) |
| 5.9 | CC(C)C(C#N)(CCCN1CCN(CCOc2ccc(F)cc2)CC1)c1ccccc1 (stereo unspecified) |
| 7.7 | CC(C)C(C#N)(CCCN1CCN(CCc2ccccc2)CC1)c1ccccc1 (stereo unspecified) |
| 4.5 | CC(C)C(C#N)(CCCN1CCN(CCCc2ccccc2)CC1)c1ccccc1 (stereo unspecified) |
| > 16 | CC(C)C(C#N)(CCCN1CCNCC1)c1ccccc1 (stereo unspecified) |
| 13 | CC(C)C(C#N)(CCCN1CCN(CCOc2ccc(C#N)cc2)CC1)c1ccccc1 (stereo unspecified) |
| 9.3 | CC(C)C(C#N)(CCCN1CCN(CCOc2ccccc2F)CC1)c1ccccc1 (stereo unspecified) |
| 13 | CC(C)C(C#N)(CCCN1CCN(CCOc2ccc(N)cc2)CC1)c1ccccc1 (stereo unspecified) |
| 5.2 | CC(C)C(C#N)(CCCN1CCN(CCOc2ccc(F)c(F)c2)CC1)c1ccccc1 (stereo unspecified) |
| > 16 | CC(C)C(C#N)(CCCN1CCN(c2ccccc2)CC1)c1ccccc1 (stereo unspecified) |
| 2.5 | CC(C)C(C#N)(CCCN1CCN(CCOc2cccc3ccccc23)CC1)c1ccccc1 (stereo unspecified) |
| 6.2 | CC(C)C(C#N)(CCCN1CCN(CCOc2cccc(F)c2)CC1)c1ccccc1 (stereo unspecified) |
| > 16 | CC(C)C(C#N)(CCCN1CCN(CCOc2ccc(N(C)C)cc2)CC1)c1ccccc1 (stereo unspecified) |
| > 16 | C#CCCCCN1CCN(CCCC(C#N)(c2ccccc2)C(C)C)CC1 (stereo unspecified) |
| 16 | CC(C)C(C#N)(CCCN1CCN(CCOc2ccccc2C#N)CC1)c1ccccc1 (stereo unspecified) |
| 9.6 | COc1ccc(OCCN2CCN(CCCC(C#N)(c3ccccc3)C(C)C)CC2)cc1 (stereo unspecified) |
| > 16 | CC(C)C(C#N)(CCCN1CCN(CCOc2cccnc2)CC1)c1ccccc1 (stereo unspecified) |
| 28 | CC(C)C(C#N)(CCCN(C)CCc1ccccc1)c1ccccc1 (stereo unspecified) [EMOPAMIL] |
| > 16 | CC(C)C(C#N)(CCCN1CCN(CCOc2ccccn2)CC1)c1ccccc1 (stereo unspecified) |
| 3.4 | CC(C)C(C#N)(CCCN1CCN(CCOc2ccc(Cl)cc2)CC1)c1ccccc1 (stereo unspecified) |
| > 16 | CC(C)C(C#N)(CCCN1CCN(CCOc2ccncc2)CC1)c1ccccc1 (stereo unspecified) |

System: Mus musculus
Assay: Anti seizure activity was evaluated in the audiogenic seizure model using DBA/2 mice at 10 mg/kg (iv)
Format: functional
In short: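 DBA/2 mice given test compound iv at 10 mg/kg; 5 min later each mouse placed singly under a perspex dome and exposed to sound (100 dB, 11 kHz) continued for 60 s; scored for sound-induced tonic convulsion.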

| SMILES | Protection [%] |
| --- | --- |
| CC(C)C(C#N)(CCCN1CCN(CCOc2ccc(F)cc2)CC1)c1ccccc1 (stereo unspecified) | 100 |
